According to ChEMBL document CHEMBL3228012, “Actinomycin D oxazinones as improved antitumor agents” (1979):
Converted amounts (≈) assume the structure as drawn. The source made the active and inactive calls. No cut-off for these calls is given here. Starred links: 1 amine or outer side, 2 acyl side, 3 side chain; linkers in the order of their positions; H or OH if unused. Positions of bridges follow the written chain, without caps; N, C: chain ends. Non-standard residues stand in square brackets, D forms with d. Residues, ends and D or L forms follow the SMILES beside them. Chains are numbered I, II in the order given. Actinocin(1to9) = Cc1c2oc3c(C)ccc(C(=O)[*:2])c3nc-2c(C(=O)[*:1])c(N)c1=O; NMeV = CN[C@H](C(=O)O)C(C)C; Sar = CNCC(=O)O

Assays:
P388 [1] = assay: Antitumor activity against mouse P388 cells allografted in mouse BDF1 mouse assessed as increase in survival time of mouse at 150 ug/kg, ip for 4 days relative to untreated control; settings: 96 h
Calf thymus DNA [2] = assay: Binding affinity to calf thymus DNA in 0.15 M NaCl-0.01 M sodium phosphate buffer at pH 7.3 at 37 degC incubated for 30 mins; assay type: nucleic-acid assay; settings: Bos taurus
In short: (§1)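 Compounds were mixed with calf thymus DNA, and binding was monitored by difference absorption spectra with and without DNA. Binding to DNA was judged from a bathochromic shift of λmax with hypochromicity.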

P388 [3] = assay: Antitumor activity against mouse P388 cells allografted in mouse BDF1 mouse assessed as increase in survival >50 days at 150 ug/kg, ip for 4 days
Calf thymus DNA [4] = assay: Binding affinity to calf thymus DNA in 0.15 M NaCl-0.01 M sodium phosphate buffer at pH 7.3 at 37 degC incubated for 5 mins; assay type: nucleic-acid assay; settings: Bos taurus
In short: as §1

CCRF-CEM = assay: Antitumor activity against human CCRF-CEM cells assessed as growth inhibition after 48 hrs; assay type: functional; settings: read-out: ID50 (the source's name)
In short: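 Human leukemic lymphoblasts were grown in continuous spinner suspension culture. Compounds were exposed for 48 h. ID50 was taken as the concentration in ng/mL giving 50% growth inhibition.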

Calf thymus DNA [5] = assay: Binding affinity to calf thymus DNA in 0.15 M NaCl-0.01 M phosphate buffer at pH 7.3 at 37 degC incubated for 30 mins; settings: Bos taurus
Calf thymus DNA [6] = assay: Binding affinity to calf thymus DNA in 0.01 M phosphate buffer at pH 7 at 20 degC incubated for 5 mins; assay type: nucleic-acid assay; settings: Bos taurus
In short: as §1

P388 [7] = assay: Antitumor activity against mouse P388 cells allografted in mouse BDF1 mouse assessed as increase in survival >50 days at 300 ug/kg, ip for 4 days
P388 [8] = assay: Antitumor activity against mouse P388 cells allografted in mouse BDF1 mouse assessed as increase in survival time of mouse at 300 ug/kg, ip for 4 days relative to untreated control; settings: 96 h
P388 [9] = assay: Antitumor activity against mouse P388 cells allografted in mouse BDF1 mouse assessed as increase in survival >50 days at 50 ug/kg, ip for 4 days
P388 [10] = assay: Antitumor activity against mouse P388 cells allografted in mouse BDF1 mouse assessed as increase in survival time of mouse at 50 ug/kg, ip for 4 days relative to untreated control; settings: 96 h
P388 [11] = assay: Antitumor activity against mouse P388 cells allografted in mouse BDF1 mouse assessed as survival time of mouse at 75 ug/kg, ip for 4 days (reference value: 11.5 days)
P388 [12] = assay: Antitumor activity against mouse P388 cells allografted in mouse BDF1 mouse assessed as survival time of mouse at 150 ug/kg, ip for 4 days (reference value: 11.5 days)
P388 [13] = assay: Antitumor activity against mouse P388 cells allografted in mouse BDF1 mouse assessed as survival time of mouse at 50 ug/kg, ip for 4 days (reference value: 11.5 days)
P388 [14] = assay: Antitumor activity against mouse P388 cells allografted in mouse BDF1 mouse assessed as increase in survival time of mouse at 75 ug/kg, ip for 4 days relative to untreated control; settings: 96 h
P388 [15] = assay: Antitumor activity against mouse P388 cells allografted in mouse BDF1 mouse assessed as increase in survival >50 days at 75 ug/kg, ip for 4 days
P388 [16] = assay: Antitumor activity against mouse P388 cells allografted in mouse BDF1 mouse assessed as complete suppression of tumor on day 307 at 150 ug/kg, ip for 4 days
P388 [17] = assay: Antitumor activity against mouse P388 cells allografted in mouse BDF1 mouse assessed as survival time of mouse at 300 ug/kg, ip for 4 days (reference value: 11.5 days)

Compound	Percent increase in survival time vs untreated control at 0.15 mg/kg (P388 [1])	Activity (Calf thymus DNA [2])	Activity (P388 [3])	Activity (Calf thymus DNA [4])	IC50 (CCRF-CEM)	Activity (Calf thymus DNA [5])	Activity (Calf thymus DNA [6])	Activity (P388 [7])	survival at 0.3 mg/kg (P388 [8])	survival at 0.15 mg/kg (P388 [1])	Activity (P388 [9])	survival at 0.05 mg/kg (P388 [10])	MST (P388 [11])	MST (P388 [12])	MST (P388 [13])	survival at 0.075 mg/kg (P388 [14])	Activity (P388 [15])	Activity (P388 [16])	MST (P388 [17])
Cc1ccc(C(=O)N[C@@H]2C(=O)N[C@H](C(C)C)C(=O)N3CCC[C@H]3C(=O)N(C)CC(=O)N(C)[C@@H](C(C)C)C(=O)O[C@@H]2C)c2c1Oc1c(c(C(=O)N[C@@H]3C(=O)N[C@H](C(C)C)C(=O)N4CCC[C@H]4C(=O)N(C)CC(=O)N(C)[C@@H](C(C)C)C(=O)O[C@@H]3C)c3nc(CC(=O)O)c(=O)oc3c1C)N2	140%	Active	inactive	inactive	0.012 µg/mL (≈ 8.87 nM)	Active	inactive												
Cc1ccc(C(=O)N[C@@H]2C(=O)N[C@H](C(C)C)C(=O)N3CCC[C@H]3C(=O)N(C)CC(=O)N(C)[C@@H](C(C)C)C(=O)O[C@@H]2C)c2c1Oc1c(c(C(=O)N[C@@H]3C(=O)N[C@H](C(C)C)C(=O)N4CCC[C@H]4C(=O)N(C)CC(=O)N(C)[C@@H](C(C)C)C(=O)O[C@@H]3C)c3ncc(=O)oc3c1C)N2	169%	Active	inactive	inactive	0.024 µg/mL (≈ 18.5 nM)	Active	inactive												
Cc1ccc(C(=O)N[C@@H]2C(=O)N[C@H](C(C)C)C(=O)N3CCC[C@H]3C(=O)N(C)CC(=O)N(C)[C@@H](C(C)C)C(=O)O[C@@H]2C)c2c1Oc1c(c(C(=O)N[C@@H]3C(=O)N[C@H](C(C)C)C(=O)N4CCC[C@H]4C(=O)N(C)CC(=O)N(C)[C@@H](C(C)C)C(=O)O[C@@H]3C)c3nc(CCC(=O)O)c(=O)oc3c1C)N2		Active		inactive	0.028 µg/mL (≈ 20.5 nM)	Active	inactive	inactive	159%										
Cc1c2oc3c(C)ccc(C(=O)N[C@@H]4C(=O)N[C@H](C(C)C)C(=O)N5CCC[C@H]5C(=O)N(C)CC(=O)N(C)[C@@H](C(C)C)C(=O)O[C@@H]4C)c3nc-2c(C(=O)N[C@@H]2C(=O)N[C@H](C(C)C)C(=O)N3CCC[C@H]3C(=O)N(C)CC(=O)N(C)[C@@H](C(C)C)C(=O)O[C@@H]2C)c(N)c1=O [DACTINOMYCIN] (I: T[dV]P[Sar][NMeV] / II: T[dV]P[Sar][NMeV]; ester I:1-I:C, II:1-II:C; linker I:N-II:N via Actinocin(1to9))			inactive		0.01 µg/mL (≈ 7.97 nM)					-31%	inactive	141%	30 days	8 days	28 days	149%	inactive		
Cc1ccc(C(=O)N[C@@H]2C(=O)N[C@H](C(C)C)C(=O)N3CCC[C@H]3C(=O)N(C)CC(=O)N(C)[C@@H](C(C)C)C(=O)O[C@@H]2C)c2c1Oc1c(c(C(=O)N[C@@H]3C(=O)N[C@H](C(C)C)C(=O)N4CCC[C@H]4C(=O)N(C)CC(=O)N(C)[C@@H](C(C)C)C(=O)O[C@@H]3C)c3nc(C)c(=O)oc3c1C)N2	155%	Active	inactive	inactive	0.012 µg/mL (≈ 9.16 nM)	Active	inactive												
CCc1nc2c(C(=O)N[C@@H]3C(=O)N[C@H](C(C)C)C(=O)N4CCC[C@H]4C(=O)N(C)CC(=O)N(C)[C@@H](C(C)C)C(=O)O[C@@H]3C)c3c(c(C)c2oc1=O)Oc1c(C)ccc(C(=O)N[C@@H]2C(=O)N[C@H](C(C)C)C(=O)N4CCC[C@H]4C(=O)N(C)CC(=O)N(C)[C@@H](C(C)C)C(=O)O[C@@H]2C)c1N3	204%	Active		inactive	0.012 µg/mL (≈ 9.07 nM)	Active	inactive	inactive	126%				29 days	35 days		152%	inactive	Active	26 days
